{"source": "paper PMC10959575", "about": "(Journal of the American Society for Mass Spectrometry, 2023)", "key": {"α-syn [1]": {"biological_target": "T1, α-syn (Homo sapiens, UniProt P37840)", "assay": "IM-MS of α-syn with Mn2+ and CLR01", "method_in_brief": "(§1)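 IM-MS on a quadrupole-IM-time-of-flight instrument: spray 1–2 kV, sampling cone 10–20 V, source offset 20 V. Spectra taken over the full m/z range, with each charge state extracted over its [M+nH]ⁿ⁺ peak. Ligand at 5x molar concentration for wild-type protein; metal-bound protein with ligand at a 1:3 molar ratio.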"}, "[2]": {"biological_target": "α-syn/Mn^2+/CLR01 complex (Homo sapiens, UniProt P37840)", "assay": "ECD top-down FT-ICR MS of the α-syn/Mn2+/CLR01 complex", "type": "binding", "method_in_brief": "(§2)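 ESI on a 15T FT-ICR instrument: spray 1–2 kV, capillary exit 100 V, deflector plate 200 V, funnel 90 V, skimmer 50 V. Complex ions isolated with a 5–20 m/z notch, then fragmented by ECD (bias 1 V, pulse 10–50 ms). Product spectra deconvoluted with S/N limit 2. c- and z-ions assigned at 5 ppm error, with ligand and metals as unlocalized modifications.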"}, "α-syn [3]": {"biological_target": "T1, α-syn", "assay": "Native MS of α-syn/Mn2+/CLR01 solution, 1:5:3 molar ratio", "type": "binding", "method_in_brief": "(§3)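 Protein at 10–30 μM in 20 mM ammonium acetate, with ligand added to 10–50 μM. Electrosprayed at 1–2 kV on a 15T FT-ICR (capillary exit 100 V, deflector 200 V, funnel 90 V, skimmer 50 V). Spectra deconvolved. Percent binding calculated from intensities of unbound and ligand-bound peaks.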"}, "α-syn [4]": {"biological_target": "T1, α-syn", "assay": "Native MS of α-syn/Cu2+/CLR01 solution, 1:1:3 molar ratio", "type": "binding", "method_in_brief": "as §3"}, "α-syn/ Cu^2+ complex": {"biological_target": "α-syn/ Cu^2+ complex (Homo sapiens, UniProt P37840)", "assay": "IM-MS of the α-syn/Cu2+ complex with and without CLR01", "conditions": "9+ charge state", "method_in_brief": "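Copper-bound α-syn in 20 mM ammonium acetate, analysed with test compound at 1:3 molar ratio and without it. Mobility measured by quadrupole-IM-TOF: spray 1–2 kV, sampling cone 10–20 V, source offset 20 V. Data for each charge state extracted over the [M+nH]ⁿ⁺ peak.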"}, "[5]": {"biological_target": "α-syn/Cu^2+/CLR01 complex (Homo sapiens, UniProt P37840)", "assay": "ECD top-down FT-ICR MS of the α-syn/Cu2+/CLR01 complex", "type": "binding", "method_in_brief": "as §2"}, "[6]": {"biological_target": "wild type α-syn, acetylated α-syn, and phosphorylated α-syn (Homo sapiens, UniProt P37840)", "assay": "Native MS of equimolar proteoform mixture with equimolar CLR01", "type": "binding", "conditions": "equimolar ratio of CLR01", "method_in_brief": "as §3"}, "acetylated α-syn": {"biological_target": "acetylated α-syn (Homo sapiens, UniProt P37840)", "assay": "IM-MS of acetylated α-syn with CLR01", "conditions": "9+ charge state", "method_in_brief": "(§4)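 Acetylated (made as previously described) or phosphorylated α-syn in 20 mM ammonium acetate, mixed 1:1 molar with test compound. Ion mobility–MS run on a quadrupole-IM-TOF: spray 1–2 kV, sampling cone 10–20 V, source offset 20 V. Mobiligrams extracted per charge state over the [M+nH]ⁿ⁺ peak.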"}, "phosphorylated α-syn": {"biological_target": "phosphorylated α-syn (Homo sapiens, UniProt P37840)", "assay": "IM-MS of phosphorylated α-syn with CLR01", "conditions": "9+ charge state", "method_in_brief": "as §4"}, "A30P α-syn [7]": {"biological_target": "T2, A30P α-syn (Homo sapiens, UniProt P37840, A30P)", "assay": "Native MS of A30P α-syn with CLR01", "type": "binding", "conditions": "native solution conditions", "method_in_brief": "as §3"}, "A30P α-syn [8]": {"biological_target": "T2, A30P α-syn", "assay": "ECD top-down FT-ICR MS, binding site location on A30P α-syn", "conditions": "A30P α-syn with 2 CLR01 molecules bound", "method_in_brief": "(§5)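 Protein (10–30 μM) in 20 mM ammonium acetate with test compound at 10–50 μM. Native ESI on a 15T FT-ICR: spray 1–2 kV, capillary exit 100 V, deflector 200 V, funnel 90 V, skimmer 50 V. Complexes isolated with 5–20 m/z notch, then ECD (bias 1 V, pulse 10–50 ms). Fragments deconvoluted at S/N 2. c/z ions assigned at 5 ppm error, with ligand as unlocalized modification.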"}, "tau protein": {"system": "tau protein", "conditions": "IM-MS; cited from earlier work"}, "WT α-syn [9]": {"biological_target": "T3, WT α-syn (Homo sapiens, UniProt P37840)", "assay": "Native MS of WT α-syn with CLR01", "type": "binding", "method_in_brief": "as §3"}, "A30P α-syn [10]": {"biological_target": "T2, A30P α-syn", "assay": "IM-MS of A30P α-syn/CLR01 complexes", "conditions": "8+ and 9+ charge states", "method_in_brief": "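WT and A30P α-syn (10–30 μM) in 20 mM ammonium acetate, with test compound at 5x molar excess. Read on a quadrupole-IM-TOF instrument: spray 1–2 kV, sampling cone 10–20 V, source offset 20 V. IM spectra taken over the full m/z range. Per-charge-state data extracted over the [M+nH]ⁿ⁺ peak.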"}, "WT α-syn [11]": {"biological_target": "T3, WT α-syn", "assay": "IM-MS of WT α-syn with CLR01", "method_in_brief": "as §1"}, "wildtype α-syn": {"biological_target": "wildtype α-syn (Homo sapiens, UniProt P37840)", "assay": "ECD top-down FT-ICR MS, binding site location on WT α-syn", "conditions": "13+ charge state, α-syn bound with 2 CLR01 molecules", "method_in_brief": "as §5"}, "α-syn [12]": {"biological_target": "T1, α-syn", "conditions": "IM-MS; cited from earlier work"}}}
{"molecule": "[Mn+2]", "note": "[Mn^2+]", "values": [{"measurement": "structural effect of Mn2+ binding", "setting": "α-syn [1]; Mn2+ alone", "value": "only slightly compacts"}, {"measurement": "Mn2+ binding location", "setting": "[2]", "value": "acidic C-terminal region"}, {"measurement": "number of Mn2+ binding events observed", "setting": "α-syn [3]; 1:5:3 α-syn:Mn2+:CLR01", "value": "up to 5"}, {"measurement": "α-syn bound by Mn2+", "setting": "α-syn [3]; CLR01 not bound to the protein", "value": 86, "unit": "%"}]}
{"molecule": "[Cu+2]", "note": "[Cu^2+]", "values": [{"measurement": "α-syn bound by Cu2+", "setting": "α-syn [4]; 0 CLR01 molecules bound", "value": 65, "unit": "%"}, {"measurement": "number of copper binding events", "setting": "α-syn [4]; 1:1:3 α-syn:Cu2+:CLR01", "value": 1}, {"measurement": "ion mobiligram of Cu2+ bound α-syn versus WT form", "setting": "α-syn/ Cu^2+ complex; no CLR01", "value": "early arriving ensembles significantly more abundant"}, {"measurement": "Cu2+ binding location", "setting": "[5]", "value": "N-terminus"}]}
{"molecule": "CLR01", "values": [{"measurement": "number of CLR01 molecules that bind each proteoform", "setting": "[6]", "value": "up to 2"}, {"measurement": "change of ion mobiligram on CLR01 binding", "setting": "acetylated α-syn", "value": "increase in the abundance of early arriving ensembles"}, {"measurement": "structural effect when CLR01 and Mn2+ both bind", "setting": "α-syn [1]; CLR01 and Mn2+ bound", "value": "the structure of α-syn is compacted"}, {"measurement": "change of ion mobiligram on CLR01 binding", "setting": "phosphorylated α-syn", "value": "further increase in abundance of the early arriving ensembles"}, {"measurement": "number of CLR01 binding events observed", "setting": "α-syn [3]; 1:5:3 α-syn:Mn2+:CLR01", "value": "≤ 4"}, {"measurement": "α-syn bound by Mn2+", "setting": "α-syn [3]; 1 CLR01 molecule bound", "value": 89, "unit": "%"}, {"measurement": "α-syn bound by Mn2+", "setting": "α-syn [3]; 2 CLR01 molecules bound", "value": 92, "unit": "%"}, {"measurement": "number of CLR01 binding events observed", "setting": "A30P α-syn [7]", "value": "up to 5"}, {"measurement": "total CLR01 bound to the protein", "setting": "A30P α-syn [7]", "value": 74, "unit": "%"}, {"measurement": "CLR01 binding location", "setting": "A30P α-syn [8]", "value": "K10 and K12 with a possible additional site of binding at K21"}, {"measurement": "structural effect of binding on tau protein", "setting": "tau protein", "value": "compacts the structure of tau protein"}, {"measurement": "number of CLR01 molecules bound simultaneously with Cu2+", "setting": "α-syn [4]; 1:1:3 α-syn:Cu2+:CLR01", "value": "Up to 3"}, {"measurement": "α-syn bound by Cu2+", "setting": "α-syn [4]; 3 CLR01 molecules bound", "value": 57, "unit": "%"}, {"measurement": "CLR01 in solution bound to the protein", "setting": "WT α-syn [9]; CLR01 at 5x molar concentration", "value": 63, "unit": "%"}, {"measurement": "number of CLR01 binding events observed", "setting": "WT α-syn [9]; CLR01 at 5x molar concentration, deconvolved mass spectrum", "value": "up to 5"}, {"measurement": "Kd values for the fourth and fifth binding sites", "setting": "WT α-syn [9]; WT α-syn titrated with CLR01, thought to bind nonspecifically", "value": "did not converge well"}, {"measurement": "change of ion mobiligram on CLR01 binding", "setting": "α-syn/ Cu^2+ complex; α-syn/Cu2+ complex", "value": "further increases the abundance of the early arriving conformers"}, {"measurement": "change of ion mobiligram on CLR01 binding", "setting": "A30P α-syn [10]", "value": "early arriving ensembles increase in abundance"}, {"measurement": "change of ion mobiligram on CLR01 binding", "setting": "WT α-syn [11]; 9+ charge state, 1 CLR01 molecule bound", "value": "increase in abundance of the early arriving ensemble"}, {"measurement": "change of ion mobiligram on CLR01 binding", "setting": "WT α-syn [11]; higher charge states such as 12+", "value": "do not show significant shifts"}, {"measurement": "binding location of the second CLR01 molecule", "setting": "wildtype α-syn", "value": "K12 with a secondary binding location at K21"}]}
{"molecule": "epigallocatechin-3-gallate [EGCG]", "values": [{"measurement": "structural effect of binding on α-syn", "setting": "α-syn [12]", "value": "promotes compaction of α-syn structure"}]}
